The values that follow come from article PMC3529830 (Chemistry & biology, 2012).

A value given as a limit tells only on which side of the number the result lay.

The subject of data set [1] is P. falciparum. Nature of the data set: P. falciparum replication assay. The class given is cell-based. The note with it: Plasmodium falciparum, read-out: EC50, parasite replication.
Data set [2] deals with non-confluent human foreskin fibroblast (HFF) cells. The data set can be described thus: HFF cell toxicity assay. The format is cell-based. The note with it: read-out: EC50, host cell killing.
The target of data set [3] is putative β5 subunit of P. falciparum proteasome (Plasmodium falciparum, UniProt Q8IJT1). Nature of the data set: Proteasome activity in intact inhibitor-treated trophozoites by MV151 labeling. The class given is cell-based. The essentials: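 P. falciparum culture at ~15% parasitemia; intact trophozoites exposed 1 hr to a range of inhibitor concentrations, then pelleted and washed 3× in fresh medium. Hypotonic lysis (50 mM Tris pH 7.4, 5 mM MgCl2, 1 mM DTT) on ice 1 hr. ≥2 μg lysate labeled with 2 μM MV151, 37°C 1 hr. Run on 12% SDS-PAGE, TAMRA fluorescence scan. Band intensity expressed as % of DMSO; curve fit to IC50; 3 independent experiments.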

For another data set, the system named is P. falciparum proteasome. The data set can be described thus: Recovery of P. falciparum proteasome activity after inhibitor washout. The format is cell-based, Plasmodium falciparum.
For a further data set, the system named is P. berghei. The data set can be described thus: P. berghei mouse model of malaria, parasitemia. The class given is in vivo, Plasmodium berghei in Balb/c mice. The note with it: tolerated dose, I.V. daily for 3 consecutive days.
For data set [4], the system named is P. falciparum gametocytes. The data set can be described thus: P. falciparum gametocyte viability assay. The class given is cell-based, Plasmodium falciparum. The note with it: 24 hr treatment.
The conditions of data set [5]: 5 consecutive days of treatment; ref Demo et al., 2007; cited from earlier work.
The nature of data set [6]: Host toxicity in P. berghei infected mice during treatment. The note with it: daily I.V. doses, scruffy coat, significant weight loss.
For another data set, the system named is A549 cells. The note with it: 1 μM; ref Czesny et al., 2009; cited from earlier work.
Another data set has as its system NIH3T3 cells. The note with it: 1 μM; ref Czesny et al., 2009; cited from earlier work.
For data set [7], the system named is P. falciparum. The note with it: 1 μM; ref Czesny et al., 2009; cited from earlier work.
The conditions of data set [8]: rat P. berghei model; ref Gantt et al., 1998; cited from earlier work.

For `CC(C)C[C@H](NC(=O)[C@H](CCc1ccccc1)NC(=O)CN1CCOCC1)C(=O)N[C@@H](Cc1ccccc1)C(=O)N[C@@H](CC(C)C)C(=O)[C@@]1(C)CO1` [carfilzomib, Carfilzomib], the half-maximal effective concentration (EC50) (usually the concentration giving half of the maximal effect) came out at 28.8 nM in the data set with P. falciparum [1] and 492 nM in [2]. Further, the IC50 – broadly, the point on the concentration scale where inhibition reaches its midpoint – in data set [3] was 25 nM. Also, in the data set on P. falciparum proteasome (100 nM dose, activity determined 10 hr after washout), the “inhibitor exposure necessary to prevent recovery of proteasome activity” value is listed as “at least 6 hr”. In addition, in the data set with P. falciparum proteasome (1 μM, 1 hr treatment, 47 hrs after compound washout), the “recovery of proteasome activity after washout” value was “substantial recovery of proteasome activity”. In addition, in the data set with P. falciparum proteasome (1 hr treatment of trophozoites, washout, depending on the dose), the “time to recovery of proteasome activity after inhibitor removal” value is no more than 24 h. For the same compound, the “effect on parasite burden” value with P. berghei is “only a very minor effect on parasite burden at day 3”. Moreover, the activity against gametocytes entry in data set [4] is recorded as “effective towards gametocytes”. Further, in data set [5], the maximum tolerable dose is given as 2 mg/kg. Moreover, in data set [6], the “dose at which mice started to develop signs of compound toxicity” value was 1 mg/kg.
As for `CC[C@H](C)[C@H](NC(=O)[C@H]([C@@H](C)CC)N(C)C(C)=O)C(=O)N[C@H](C(=O)N[C@@H](CC(C)C)C(=O)[C@@]1(C)CO1)[C@@H](C)O` [epoxomicin], the decrease in viability in the data set with A549 cells and in the data set on NIH3T3 cells was 20% each time. Further, the “effect on P. falciparum replication” value in the data set with P. falciparum [7] is listed as “completely blocking”.
Take `CC(=O)N[C@@H](CSC(=O)[C@]1([C@@H](O)C(C)C)NC(=O)[C@H](C)[C@@H]1O)C(=O)O` [lactacystin, Lactacystin]: the host toxicity result in [8] is “significant host toxicity”.
